In ChEMBL document CHEMBL2331343 (Bioorg Med Chem, 2013):
Active and inactive are the calls of the source. The calls are words filed in the database; no cut-off is given here.

Legend:
[1] = biological target: T1, 5-hydroxytryptamine receptor 1A (Homo sapiens, UniProt P08908); experiment: Displacement of [3H]8-OH-DPAT from 5-HT1A receptor (unknown origin) expressed in HEK293 cells by liquid scintillation counter; format: cell-based
T1 sequence (P08908 whole entry): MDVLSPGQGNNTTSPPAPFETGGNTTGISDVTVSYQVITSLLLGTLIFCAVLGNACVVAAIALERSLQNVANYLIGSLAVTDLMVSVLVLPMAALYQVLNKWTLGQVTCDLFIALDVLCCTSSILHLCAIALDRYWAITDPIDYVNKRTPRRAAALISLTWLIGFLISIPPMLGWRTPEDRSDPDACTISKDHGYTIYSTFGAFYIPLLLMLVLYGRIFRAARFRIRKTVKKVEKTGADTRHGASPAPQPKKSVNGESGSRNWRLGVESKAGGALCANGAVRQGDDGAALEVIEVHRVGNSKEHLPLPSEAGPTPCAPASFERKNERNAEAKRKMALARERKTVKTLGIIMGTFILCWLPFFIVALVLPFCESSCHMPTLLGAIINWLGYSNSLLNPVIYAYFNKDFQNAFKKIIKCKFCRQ

[2] = biological target: T2, D(1A) dopamine receptor (Homo sapiens, UniProt P21728); experiment: Inhibition of [3H]SCH23390 binding to dopamine D1 receptor (unknown origin) expressed in human HEK293 cells at 10 uM by liquid scintillation counter relative to control; format: cell-based
T2 sequence (P21728 whole entry): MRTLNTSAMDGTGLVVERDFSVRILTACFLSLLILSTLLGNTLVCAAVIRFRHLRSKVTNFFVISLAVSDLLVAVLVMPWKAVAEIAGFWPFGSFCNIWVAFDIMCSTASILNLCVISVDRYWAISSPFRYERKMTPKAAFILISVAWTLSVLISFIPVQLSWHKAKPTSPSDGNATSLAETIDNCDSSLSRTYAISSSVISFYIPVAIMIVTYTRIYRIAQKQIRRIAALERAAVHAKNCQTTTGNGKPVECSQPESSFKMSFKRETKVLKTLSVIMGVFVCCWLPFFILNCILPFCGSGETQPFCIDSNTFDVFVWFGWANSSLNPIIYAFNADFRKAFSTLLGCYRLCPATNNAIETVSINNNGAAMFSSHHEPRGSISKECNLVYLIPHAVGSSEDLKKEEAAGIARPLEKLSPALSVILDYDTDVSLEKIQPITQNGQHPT
Procedure, shortened: (§1)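 Stably transfected HEK293T D1 membranes, […], duplicate incubation 50 min at 30 °C with [3H]SCH23390 in 50 mM Tris, 4 mM MgCl2, pH 7.4. Nonspecific binding with 10 μM SCH23390. GF/B filtration, scintillation counting.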

[3] = biological target: T3, 5-hydroxytryptamine receptor 2A (Homo sapiens, UniProt P28223); experiment: Inhibition of [3H]Ketanserin binding to 5-HT2A receptor (unknown origin) expressed in HEK293 cells at 10 uM by liquid scintillation counter relative to control; format: cell-based
T3 sequence (P28223 whole entry): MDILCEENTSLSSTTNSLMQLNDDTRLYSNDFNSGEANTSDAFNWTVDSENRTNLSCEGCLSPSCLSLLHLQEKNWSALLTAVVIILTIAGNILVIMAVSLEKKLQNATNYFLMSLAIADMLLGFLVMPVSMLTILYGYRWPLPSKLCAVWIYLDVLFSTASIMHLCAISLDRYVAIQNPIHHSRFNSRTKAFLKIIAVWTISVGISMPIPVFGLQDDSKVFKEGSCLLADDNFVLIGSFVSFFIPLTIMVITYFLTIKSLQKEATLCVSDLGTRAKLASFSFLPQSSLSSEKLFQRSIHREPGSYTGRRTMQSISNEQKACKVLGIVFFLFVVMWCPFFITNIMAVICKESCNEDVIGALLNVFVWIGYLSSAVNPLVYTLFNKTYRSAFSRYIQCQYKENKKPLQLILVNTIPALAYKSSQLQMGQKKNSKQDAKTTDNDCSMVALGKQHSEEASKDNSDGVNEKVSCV
Procedure, shortened: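 Membranes of HEK293T stably transfected with 5-HT2A, […], incubated in duplicate 15 min at 37 °C with [3H]ketanserin in 50 mM Tris, 4 mM MgCl2, pH 7.4. […] GF/B filtration, cold wash, scintillation counting.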

[4] = biological target: T4, D(2) dopamine receptor (Homo sapiens, UniProt P14416); details: HEK293, at 10 µM
T4 sequence (P14416 whole entry): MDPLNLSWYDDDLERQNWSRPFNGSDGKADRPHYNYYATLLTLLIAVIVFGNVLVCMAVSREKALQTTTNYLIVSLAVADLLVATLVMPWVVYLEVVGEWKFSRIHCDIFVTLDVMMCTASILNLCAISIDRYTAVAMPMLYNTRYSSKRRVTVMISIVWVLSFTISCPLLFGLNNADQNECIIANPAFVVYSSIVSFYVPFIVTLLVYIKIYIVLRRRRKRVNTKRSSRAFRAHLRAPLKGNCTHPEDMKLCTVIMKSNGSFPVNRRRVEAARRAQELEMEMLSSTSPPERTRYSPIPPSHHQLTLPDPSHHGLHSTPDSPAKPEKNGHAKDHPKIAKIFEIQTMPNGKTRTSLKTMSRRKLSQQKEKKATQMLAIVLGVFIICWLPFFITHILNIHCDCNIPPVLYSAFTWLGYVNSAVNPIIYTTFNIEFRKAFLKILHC

[5] = biological target: T3, 5-hydroxytryptamine receptor 2A; experiment: Displacement of [3H]Ketanserin from 5-HT2A receptor (unknown origin) expressed in HEK293 cells by liquid scintillation counter; format: cell-based
[6] = biological target: T5, 5-hydroxytryptamine receptor 1A (Homo sapiens) (UniProt P08908); experiment: Inhibition of [3H]8-OH-DPAT binding to 5-HT1A receptor (unknown origin) expressed in HEK293 cells at 10 uM by liquid scintillation counter relative to control; format: cell-based
T5 sequence (whole entry): T1 sequence (P08908 whole entry)
Procedure, shortened: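 Membranes of HEK293T stably transfected with 5-HT1A, […], incubated in duplicate 50 min at 30 °C with [3H]8-OH-DPAT in 50 mM Tris, 4 mM MgCl2, pH 7.4. Nonspecific binding with 10 μM WAY100635. Filtration on GF/B, cold Tris/EDTA wash, scintillation counting.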

[7] = biological target: T2, D(1A) dopamine receptor; experiment: Displacement of [3H]SCH23390 from dopamine D1 receptor (unknown origin) expressed in human HEK293 cells by liquid scintillation counter; format: cell-based; procedure, shortened: as §1
[8] = biological target: T4, D(2) dopamine receptor; experiment: Displacement of [3H]spiperone from dopamine D2 receptor (unknown origin) expressed in human HEK293 cells by liquid scintillation counter; format: cell-based
[9] = tested on: Rattus norvegicus; experiment: Antipsychotic activity in Sprague-Dawley rat schizophrenia model assessed as inhibition of PCP-induced prepulse inhibition at 0.5 mg/kg, ip administered 10 mins prior testing monitored for 5 mins; format: functional, organism-based; design: dose 0.5 mg/kg
Procedure, shortened: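 Male Sprague–Dawley rats (230–280 g) received ip saline or drug 10 min before PCP (5 mg/kg, ip). Acoustic startle PPI was tested 5 min after PCP, after 3-min acclimation: 40 ms, 120 dB white-noise pulse-alone and prepulse+pulse trials, 15–25 s intertrial interval, 74 dB background, about 20 min session. %PPI = [1 − (prepulse+pulse startle)/(pulse-alone startle)] × 100.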

For `COc1c(O)ccc2c1CN1CCc3cc4c(cc3[C@@H]1C2)OCCO4`, the Ki [1] was 208 nM, the inhibition [2] was 22.6% and the inhibition [3] was 97.3%. For the same compound, the inhibition [4] was 73.1%, the Ki [5] was 363 nM and the inhibition [6] was 90.8%.

`COc1cc2c(cc1O)CCN1Cc3c(ccc(OC)c3O)C[C@@H]21` showed an inhibition [2] of 95.2%, an inhibition [3] of 59.1% and a Ki [7] of 530 nM. For the same compound, the Ki [8] was > 5000 nM, the inhibition [4] was 79.8% and the inhibition [6] was 60.5%.

`COc1cc2c(cc1O)CCN1Cc3c(ccc(O)c3OC)C[C@H]21` was tested, and the inhibition [2] was 67.1%, the inhibition [3] was 13.9% and the inhibition [4] was 27.7%. The inhibition [6] was 13.2%.

In the case of `COc1cc2c(cc1O)[C@@H]1Cc3ccc(OC)c(O)c3CN1CC2` [SCOULERINE], the inhibition [2] is reported as 99.1%, the inhibition [3] is reported as 20.9% and the Ki [7] is reported as 22 nM. The Ki [8] was 214 nM, the inhibition [4] was 93.4% and the inhibition [6] was 14.2%.

For `COc1cc2c(cc1O)[C@H]1Cc3ccc(OC)c(OC)c3CN1CC2`, the inhibition [2] was 99.5%, the inhibition [3] was 40.6% and the Ki [7] was […]. It also gave an inhibition [6] of 64.2%.

For `COc1cc2c(cc1OC)[C@H]1Cc3ccc(OC)c(O)c3CN1CC2`, the inhibition [2] was 35.9%, the inhibition [3] was 19.3% and the inhibition [4] was 1.5%. The inhibition [6] was 6.2%.

`COc1c(O)ccc2c1CN1CCc3cc4c(cc3[C@@H]1C2)OCC4` was tested, and the Ki [1] was > 5000 nM, the inhibition [2] was 99.3% and the inhibition [3] was 91.7%. The Ki [7] was 7.5 nM, the inhibition [4] was 63.9% and the Ki [5] was 480 nM. It also gave an inhibition [6] of 79.5%.

`COc1cc2c(cc1OC)[C@H]1Cc3ccc(O)c(OC)c3CN1CC2` was tested, and the inhibition [2] was 54.4%, the inhibition [3] was 27.9% and the inhibition [4] was 3.4%. The inhibition [6] was 65.5%.

`COc1cc2c(cc1O)CCN1Cc3c(ccc(OC)c3OC)C[C@H]21` was tested, and the inhibition [2] was 88.8%, the inhibition [3] was 40.4% and the Ki [7] was 1190 nM. The inhibition [4] was 71.5% and the inhibition [6] was 55.4%.

Compound `COc1cc2c(cc1OC)[C@@H]1Cc3ccc(OC)c(O)c3CN1CC2` [TETRAHYDROPALMATRUBINE] has an inhibition [2] of 87.7%, an inhibition [3] of 20% and a Ki [7] of 443 nM. The inhibition [4] was 22.7% and the inhibition [6] was 30.5%.

For `COc1cc2c(cc1OC)[C@@H]1Cc3ccc(OC)c(OC)c3CN1CC2` [TETRAHYDROPALMATINE], the Ki [1] was > 5000 nM, the inhibition [2] was 96.9% and the inhibition [3] was 33%. The Ki [7] was 231 nM, the Ki [8] was > 5000 nM and the inhibition [4] was 85.4%. The inhibition [6] was 84.9%.

In the case of `COc1ccc2c(c1O)CN1CCc3cc4c(cc3[C@H]1C2)OCO4`, the inhibition [2] is reported as 78.9%, the inhibition [3] is reported as 10.9% and the Ki [7] is reported as > 5000 nM. For the same compound, the inhibition [4] was 20.4% and the inhibition [6] was 25.5%.

For `COc1ccc2c(c1OC)CN1CCc3cc4c(cc3[C@H]1C2)OCO4`, the inhibition [2] was 75.5%, the inhibition [3] was 18.3% and the Ki [7] was > 5000 nM. For the same compound, the inhibition [4] was 26.6% and the inhibition [6] was 34.5%.

With `COc1cc2c(cc1O)CCN1Cc3c(ccc(O)c3OC)C[C@@H]21` the Ki [1] was > 5000 nM, the inhibition [2] was 98.3% and the inhibition [3] was 84%. For the same compound, the Ki [7] was 200 nM, the Ki [8] was 113 nM and the inhibition [4] was 94.2%. The Ki [5] was > 5000 nM and the inhibition [6] was 76.7%.

`COc1ccc2c(c1)C[C@H]1c3cc(O)c(OC)cc3CCN1C2` showed an inhibition [2] of 97.5% and an inhibition [4] of 90%.

`COc1cc2c(cc1O)CCN1Cc3c(ccc(OC)c3O)C[C@H]21` showed an inhibition [2] of 49.4%, an inhibition [3] of 36% and an inhibition [4] of 8.16%. It also gave an inhibition [6] of 31.5%.

`Cc1nc2n(c(=O)c1CCN1CCC(c3noc4cc(F)ccc34)CC1)CCCC2` was tested, and the inhibition [9] was “Active”.

`CN1CCc2cc(Cl)c(O)cc2C(c2ccccc2)C1` (stereo not given) showed an inhibition [2] of 100%.

In the case of `COc1ccc2c(c1O)CN1CCc3cc4c(cc3[C@@H]1C2)OCO4`, the Ki [1] is reported as > 5000 nM, the inhibition [2] is reported as 98.7% and the inhibition [3] is reported as 49.1%. For the same compound, the Ki [7] was 60 nM, the Ki [8] was > 5000 nM and the inhibition [4] was 78%. It also gave an inhibition [6] of 82.8%.

With `COc1ccc2c(c1OC)CN1CCc3cc4c(cc3[C@@H]1C2)OCO4` [CANADINE] the Ki [1] was > 5000 nM, the inhibition [2] was 98.3% and the inhibition [3] was 46.6%. The Ki [7] was 66 nM, the Ki [8] was 119 nM and the inhibition [4] was 88.7%. The inhibition [6] was 84.4%.

Work on `COc1cc2c(cc1O)[C@@H]1Cc3ccc(OC)c(OC)c3CN1CC2` yielded an inhibition [2] of 99.2%, an inhibition [3] of 40.5% and a Ki [7] of […]. It also gave an inhibition [6] of 71.1%.

`COc1cc2c(cc1O)[C@H]1Cc3ccc(OC)c(O)c3CN1CC2` showed an inhibition [2] of 84.5%, an inhibition [3] of 26.3% and a Ki [7] of 529 nM. The inhibition [4] was 31.8% and the inhibition [6] was 2%.

`COc1cc2c(c(OC)c1)CN1CCc3cc(OC)c(O)cc3[C@@H]1C2` showed an inhibition [2] of 99.8%.

With `O=C(CCCN1CCC2(CC1)C(=O)NCN2c1ccccc1)c1ccc(F)cc1` the inhibition [3] was 100% and the inhibition [4] was 100%.

For `NCCc1c[nH]c2ccc(O)cc12`, the inhibition [6] was 100%.

With `COc1cc2c(cc1O)[C@H]1Cc3ccc(O)c(OC)c3CN1CC2` the inhibition [2] was 94.4%, the inhibition [3] was 16.4% and the Ki [7] was 135 nM. For the same compound, the inhibition [4] was 53.7% and the inhibition [6] was 53.6%.

`COc1cc2c(cc1O)[C@@H]1Cc3c(CO)c(OC)cc(OC)c3CN1CC2` was tested, and the Ki [1] was > 5000 nM, the inhibition [2] was 104% and the inhibition [4] was 94.8%.

`COc1cc2c(cc1O)CCN1Cc3c(ccc(OC)c3OC)C[C@@H]21` gave an inhibition [2] of 84.1%, an inhibition [3] of 38% and a Ki [7] of 310 nM. For the same compound, the inhibition [4] was 63.2% and the inhibition [6] was 50.5%.

With `COc1cc2c(cc1OC)[C@H]1Cc3ccc(OC)c(OC)c3CN1CC2` the inhibition [2] was 39.8%, the inhibition [3] was 29.7% and the inhibition [4] was 20.5%. The inhibition [6] was 30.4%.

Compound `COc1cc2c(cc1O)[C@@H]1Cc3cc4c(cc3CN1CC2)OCO4` has an inhibition [2] of 99.6%, an inhibition [3] of 49.9% and a Ki [7] of 4.2 nM. The inhibition [4] was 100% and the inhibition [6] was 61%.

`COc1cc2c(cc1O)[C@@H]1Cc3cc(C)cc(C)c3CN1CC2` showed an inhibition [2] of 99% and an inhibition [4] of 90.1%.

With `COc1c(O)ccc2c1CN1CCc3cc4c(cc3[C@H]1C2)OCO4` the inhibition [2] was 95.8%, the inhibition [3] was 25.3% and the Ki [7] was 565 nM. For the same compound, the inhibition [4] was 40.5% and the inhibition [6] was 63.6%.

In the case of `COc1cc2c(cc1O)[C@@H]1Cc3ccc(O)c(OC)c3CN1CC2` [STEPHOLIDINE], the Ki [1] is reported as > 5000 nM, the inhibition [2] is reported as 99.8% and the Ki [7] is reported as 3.4 nM. For the same compound, the Ki [8] was 11 nM and the inhibition [4] was 97.5%.
